Test system: HEK-293T
Test: Multiplex assay against HEK293T;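 for Population Tubulin-Different-Phenotype (%): share of the cells with healthy nuclei that show this phenotype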
Format: toxicity, cell-based
Details: human
Method in brief: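 Live cells were stained at seeding with Hoechst33342, BioTracker Green Microtubule Cytoskeleton Dye, MitoTracker Red and Annexin V Alexa Fluor 680, then imaged on a CQ1 microscope at 37°C and 5% CO2 after compound addition. CellPathfinder machine-learning gating split cells into Hoechst high-intensity objects or normal cells. Normal cells were split into healthy, pyknosed or fragmented nuclei, and pyknosed cells into mitotic or apoptotic. Tubulin, mitochondrial-mass and membrane-permeability phenotypes are per cents of healthy-nucleus cells.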

[1] = 12 h, 1 µM, compound concentration 1 uM, replicate 1
[2] = 12 h, 1 µM, compound concentration 1 uM, replicate 2
[3] = 12 h, 10 µM, compound concentration 10 uM, replicate 1
[4] = 12 h, 10 µM, compound concentration 10 uM, replicate 2
[5] = 24 h, 1 µM, compound concentration 1 uM, replicate 1
[6] = 24 h, 1 µM, compound concentration 1 uM, replicate 2
[7] = 24 h, 10 µM, compound concentration 10 uM, replicate 1
[8] = 24 h, 10 µM, compound concentration 10 uM, replicate 2
[9] = 48 h, 1 µM, compound concentration 1 uM, replicate 1
[10] = 48 h, 1 µM, compound concentration 1 uM, replicate 2
[11] = 48 h, 10 µM, compound concentration 10 uM, replicate 1
[12] = 48 h, 10 µM, compound concentration 10 uM, replicate 2

SMILES: CCOc1cc2ncc(C#N)c(Nc3ccc(OCc4ccccn4)c(Cl)c3)c2cc1NC(=O)/C=C/CN(C)C [NERATINIB]
- Population Apoptotic (%) [1]: 50%
- Population Fragmented Nuclei (%) [1]: 20%
- Population Healthy Nuclei (%) [1]: 24%
- Population Hoechst High Intensity Objects (%) [1]: 20%
- Population Membrane Permeable-Phenotype (%) [1]: 0%
- Population Mitochondria Different-Phenotype (%) [1]: 85%
- Population Mitotic Cells (%) [1]: 50%
- Population Normal (%) [1]: 79%
- Population Pyknosed Nuclei (%) [1]: 55%
- Population Tubulin-Different-Phenotype (%) [1]: 55%
- Total Cell Count [1]: 254
- Population Apoptotic (%) [2]: 21%
- Population Fragmented Nuclei (%) [2]: 25%
- Population Healthy Nuclei (%) [2]: 46%
- Population Hoechst High Intensity Objects (%) [2]: 19%
- Population Membrane Permeable-Phenotype (%) [2]: 3%
- Population Mitochondria Different-Phenotype (%) [2]: 15%
- Population Mitotic Cells (%) [2]: 78%
- Population Normal (%) [2]: 80%
- Population Pyknosed Nuclei (%) [2]: 27%
- Population Tubulin-Different-Phenotype (%) [2]: 15%
- Total Cell Count [2]: 471
- Population Apoptotic (%) [3]: 43%
- Population Fragmented Nuclei (%) [3]: 25%
- Population Healthy Nuclei (%) [3]: 52%
- Population Hoechst High Intensity Objects (%) [3]: 29%
- Population Mitochondria Different-Phenotype (%) [3]: 22%
- Population Mitotic Cells (%) [3]: 56%
- Population Normal (%) [3]: 70%
- Population Pyknosed Nuclei (%) [3]: 21%
- Population Tubulin-Different-Phenotype (%) [3]: 23%
- Total Cell Count [3]: 1420
- Population Apoptotic (%) [4]: 33%
- Population Fragmented Nuclei (%) [4]: 30%
- Population Healthy Nuclei (%) [4]: 50%
- Population Hoechst High Intensity Objects (%) [4]: 27%
- Population Membrane Permeable-Phenotype (%) [4]: 3%
- Population Mitochondria Different-Phenotype (%) [4]: 11%
- Population Mitotic Cells (%) [4]: 66%
- Population Normal (%) [4]: 72%
- Population Pyknosed Nuclei (%) [4]: 18%
- Population Tubulin-Different-Phenotype (%) [4]: 15%
- Total Cell Count [4]: 844
- Population Apoptotic (%) [5]: 55%
- Population Fragmented Nuclei (%) [5]: 19%
- Population Healthy Nuclei (%) [5]: 20%
- Population Hoechst High Intensity Objects (%) [5]: 20%
- Population Membrane Permeable-Phenotype (%) [5]: 2%
- Population Mitochondria Different-Phenotype (%) [5]: 80%
- Population Mitotic Cells (%) [5]: 44%
- Population Normal (%) [5]: 79%
- Population Pyknosed Nuclei (%) [5]: 59%
- Population Tubulin-Different-Phenotype (%) [5]: 61%
- Total Cell Count [5]: 262
- Population Apoptotic (%) [6]: 20%
- Population Fragmented Nuclei (%) [6]: 26%
- Population Healthy Nuclei (%) [6]: 50%
- Population Hoechst High Intensity Objects (%) [6]: 16%
- Population Mitochondria Different-Phenotype (%) [6]: 24%
- Population Mitotic Cells (%) [6]: 80%
- Population Normal (%) [6]: 83%
- Population Pyknosed Nuclei (%) [6]: 22%
- Population Tubulin-Different-Phenotype (%) [6]: 24%
- Total Cell Count [6]: 531
- Population Apoptotic (%) [7]: 50%
- Population Fragmented Nuclei (%) [7]: 25%
- Population Healthy Nuclei (%) [7]: 50%
- Population Hoechst High Intensity Objects (%) [7]: 30%
- Population Membrane Permeable-Phenotype (%) [7]: 1%
- Population Mitochondria Different-Phenotype (%) [7]: 19%
- Population Mitotic Cells (%) [7]: 49%
- Population Normal (%) [7]: 69%
- Population Pyknosed Nuclei (%) [7]: 23%
- Population Tubulin-Different-Phenotype (%) [7]: 19%
- Total Cell Count [7]: 1427
- Population Apoptotic (%) [8]: 42%
- Population Fragmented Nuclei (%) [8]: 31%
- Population Healthy Nuclei (%) [8]: 49%
- Population Hoechst High Intensity Objects (%) [8]: 25%
- Population Membrane Permeable-Phenotype (%) [8]: 0%
- Population Mitochondria Different-Phenotype (%) [8]: 12%
- Population Mitotic Cells (%) [8]: 57%
- Population Normal (%) [8]: 74%
- Population Pyknosed Nuclei (%) [8]: 18%
- Population Tubulin-Different-Phenotype (%) [8]: 14%
- Total Cell Count [8]: 857
- Population Apoptotic (%) [9]: 62%
- Population Fragmented Nuclei (%) [9]: 23%
- Population Healthy Nuclei (%) [9]: 17%
- Population Hoechst High Intensity Objects (%) [9]: 23%
- Population Membrane Permeable-Phenotype (%) [9]: 2%
- Population Mitochondria Different-Phenotype (%) [9]: 56%
- Population Mitotic Cells (%) [9]: 37%
- Population Normal (%) [9]: 76%
- Population Pyknosed Nuclei (%) [9]: 58%
- Population Tubulin-Different-Phenotype (%) [9]: 29%
- Total Cell Count [9]: 277
- Population Apoptotic (%) [10]: 17%
- Population Fragmented Nuclei (%) [10]: 21%
- Population Healthy Nuclei (%) [10]: 62%
- Population Hoechst High Intensity Objects (%) [10]: 15%
- Population Mitochondria Different-Phenotype (%) [10]: 14%
- Population Mitotic Cells (%) [10]: 82%
- Population Normal (%) [10]: 84%
- Population Pyknosed Nuclei (%) [10]: 16%
- Population Tubulin-Different-Phenotype (%) [10]: 27%
- Total Cell Count [10]: 609
- Population Apoptotic (%) [11]: 52%
- Population Fragmented Nuclei (%) [11]: 29%
- Population Healthy Nuclei (%) [11]: 46%
- Population Hoechst High Intensity Objects (%) [11]: 32%
- Population Membrane Permeable-Phenotype (%) [11]: 0%
- Population Mitochondria Different-Phenotype (%) [11]: 15%
- Population Mitotic Cells (%) [11]: 47%
- Population Normal (%) [11]: 67%
- Population Pyknosed Nuclei (%) [11]: 23%
- Population Tubulin-Different-Phenotype (%) [11]: 16%
- Total Cell Count [11]: 1487
- Population Apoptotic (%) [12]: 42%
- Population Fragmented Nuclei (%) [12]: 32%
- Population Healthy Nuclei (%) [12]: 51%
- Population Hoechst High Intensity Objects (%) [12]: 24%
- Population Mitochondria Different-Phenotype (%) [12]: 16%
- Population Mitotic Cells (%) [12]: 58%
- Population Normal (%) [12]: 75%
- Population Pyknosed Nuclei (%) [12]: 16%
- Population Tubulin-Different-Phenotype (%) [12]: 21%
- Total Cell Count [12]: 828

From ChEMBL document CHEMBL4689842, “EUbOPEN Chemogenomics Library wave 1” (2021)
